{"source": "ChEMBL document CHEMBL4364279", "about": "“Design, synthesis, in-silico and biological evaluation of novel chalcone-O-carbamate derivatives as multifunctional agents for the treatment of Alzheimer's disease” (Eur J Med Chem, 2019)", "key": {"[1]": {"molecular_target": "Amyloid-beta precursor protein (Homo sapiens) (UniProt P05067)", "sequence (P05067 whole entry)": "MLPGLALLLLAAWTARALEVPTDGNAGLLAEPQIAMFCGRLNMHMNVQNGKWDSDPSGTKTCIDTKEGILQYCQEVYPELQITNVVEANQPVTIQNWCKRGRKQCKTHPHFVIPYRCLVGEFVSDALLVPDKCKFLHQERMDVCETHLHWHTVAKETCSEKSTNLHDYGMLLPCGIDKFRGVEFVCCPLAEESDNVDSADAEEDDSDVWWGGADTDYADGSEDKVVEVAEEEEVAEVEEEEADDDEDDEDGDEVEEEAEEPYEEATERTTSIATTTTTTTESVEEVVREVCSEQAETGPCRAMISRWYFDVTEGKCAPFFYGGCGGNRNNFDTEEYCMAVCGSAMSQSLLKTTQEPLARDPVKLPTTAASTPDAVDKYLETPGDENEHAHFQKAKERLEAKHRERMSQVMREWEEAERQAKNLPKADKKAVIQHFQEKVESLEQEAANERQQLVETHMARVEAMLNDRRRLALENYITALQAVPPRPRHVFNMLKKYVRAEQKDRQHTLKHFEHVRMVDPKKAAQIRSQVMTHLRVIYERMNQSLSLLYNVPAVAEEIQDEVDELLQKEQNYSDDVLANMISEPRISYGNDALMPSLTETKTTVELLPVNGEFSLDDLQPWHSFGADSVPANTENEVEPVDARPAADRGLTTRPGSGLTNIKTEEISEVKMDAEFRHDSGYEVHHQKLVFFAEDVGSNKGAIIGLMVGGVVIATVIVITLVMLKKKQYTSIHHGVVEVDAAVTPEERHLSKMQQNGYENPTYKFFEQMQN", "experiment": "Inhibition of self-induced amyloid beta (1 to 42) (unknown origin) aggregation at 25 uM after 24 hrs by thioflavin-T based fluorescence assay relative to control"}, "Cholinesterase": {"molecular_target": "Cholinesterase (Equus caballus, UniProt P81908)", "sequence (P81908 whole entry)": "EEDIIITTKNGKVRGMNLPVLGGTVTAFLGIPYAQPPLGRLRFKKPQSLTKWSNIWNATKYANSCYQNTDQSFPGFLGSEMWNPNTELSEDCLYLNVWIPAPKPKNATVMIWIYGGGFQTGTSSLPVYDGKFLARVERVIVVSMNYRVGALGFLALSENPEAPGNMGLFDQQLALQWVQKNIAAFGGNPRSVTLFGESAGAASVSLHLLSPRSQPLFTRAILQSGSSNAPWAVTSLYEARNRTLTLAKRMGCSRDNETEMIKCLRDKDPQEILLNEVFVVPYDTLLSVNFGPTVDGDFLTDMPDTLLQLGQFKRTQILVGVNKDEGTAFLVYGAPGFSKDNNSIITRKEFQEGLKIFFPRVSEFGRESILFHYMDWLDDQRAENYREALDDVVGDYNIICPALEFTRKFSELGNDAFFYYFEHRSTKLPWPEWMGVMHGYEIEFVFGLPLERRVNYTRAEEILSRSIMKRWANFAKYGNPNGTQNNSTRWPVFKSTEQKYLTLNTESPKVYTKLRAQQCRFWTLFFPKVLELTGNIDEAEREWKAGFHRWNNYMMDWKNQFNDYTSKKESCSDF", "experiment": "Inhibition of equine serum BuChE using S-butyrylthiocholine iodide as susbtrate preincubated for 6 mins followed by substrate addition measured up to 3 mins by Ellman's method"}, "[2]": {"molecular_target": "T1, Amine oxidase [flavin-containing] A (Homo sapiens, UniProt P21397)", "T1 sequence (P21397 whole entry)": "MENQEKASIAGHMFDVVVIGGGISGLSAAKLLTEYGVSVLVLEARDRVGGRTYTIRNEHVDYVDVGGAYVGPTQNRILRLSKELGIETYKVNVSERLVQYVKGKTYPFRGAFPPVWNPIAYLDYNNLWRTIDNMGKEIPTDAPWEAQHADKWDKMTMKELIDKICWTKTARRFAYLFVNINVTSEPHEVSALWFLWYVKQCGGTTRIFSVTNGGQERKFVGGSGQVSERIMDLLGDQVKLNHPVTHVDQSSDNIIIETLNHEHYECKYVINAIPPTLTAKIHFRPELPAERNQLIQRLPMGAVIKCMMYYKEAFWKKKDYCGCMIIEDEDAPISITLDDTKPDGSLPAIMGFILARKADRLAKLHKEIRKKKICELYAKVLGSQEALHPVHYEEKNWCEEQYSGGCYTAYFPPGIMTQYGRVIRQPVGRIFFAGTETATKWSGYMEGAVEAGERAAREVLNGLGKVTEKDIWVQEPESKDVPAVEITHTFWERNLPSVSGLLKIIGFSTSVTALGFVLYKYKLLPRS", "experiment": "Inhibition of recombinant human MAO-A expressed in baculovirus infected BTI insect cells at 12.5 uM using kynuramine as substrate measured after 30 mins by fluorescence based assay relative to control", "conditions": "0.5 h"}, "[3]": {"experiment": "Antioxidant activity assessed as trolox equivalents of AAPH radical scavenging activity preincubated for 15 mins followed by AAPH addition and measured every minute for 90 mins by ORAC-FL assay", "assay_type": "functional"}, "[4]": {"molecular_target": "Acetylcholinesterase (AChE) (Electrophorus electricus, UniProt O42275)", "sequence (O42275 whole entry)": "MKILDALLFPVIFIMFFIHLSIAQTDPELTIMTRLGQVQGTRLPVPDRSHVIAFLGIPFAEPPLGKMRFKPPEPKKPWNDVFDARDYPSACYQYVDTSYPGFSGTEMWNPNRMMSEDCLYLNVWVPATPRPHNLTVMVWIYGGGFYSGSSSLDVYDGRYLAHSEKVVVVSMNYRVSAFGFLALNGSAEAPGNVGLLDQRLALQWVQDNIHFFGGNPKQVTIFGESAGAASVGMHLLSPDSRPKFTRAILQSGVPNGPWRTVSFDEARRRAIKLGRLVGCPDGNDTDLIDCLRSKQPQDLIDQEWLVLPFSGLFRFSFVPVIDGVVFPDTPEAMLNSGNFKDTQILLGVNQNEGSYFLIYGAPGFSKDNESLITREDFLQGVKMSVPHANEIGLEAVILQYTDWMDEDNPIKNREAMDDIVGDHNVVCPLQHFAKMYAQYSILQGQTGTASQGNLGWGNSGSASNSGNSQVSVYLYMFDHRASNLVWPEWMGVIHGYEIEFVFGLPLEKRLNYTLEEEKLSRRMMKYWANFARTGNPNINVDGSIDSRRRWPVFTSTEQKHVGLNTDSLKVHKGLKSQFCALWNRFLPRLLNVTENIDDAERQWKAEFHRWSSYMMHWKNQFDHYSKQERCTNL", "experiment": "Inhibition of electric eel AChE at 25 uM using acetylthiocholine iodide as substrate incubated for 15 mins by Ellman's method relative to control", "conditions": "electric eel acetylcholinesterase (isolated enzyme), probe acetylthiocholine iodide"}, "[5]": {"molecular_target": "T2, Amine oxidase [flavin-containing] B (Homo sapiens, UniProt P27338)", "T2 sequence (P27338 whole entry)": "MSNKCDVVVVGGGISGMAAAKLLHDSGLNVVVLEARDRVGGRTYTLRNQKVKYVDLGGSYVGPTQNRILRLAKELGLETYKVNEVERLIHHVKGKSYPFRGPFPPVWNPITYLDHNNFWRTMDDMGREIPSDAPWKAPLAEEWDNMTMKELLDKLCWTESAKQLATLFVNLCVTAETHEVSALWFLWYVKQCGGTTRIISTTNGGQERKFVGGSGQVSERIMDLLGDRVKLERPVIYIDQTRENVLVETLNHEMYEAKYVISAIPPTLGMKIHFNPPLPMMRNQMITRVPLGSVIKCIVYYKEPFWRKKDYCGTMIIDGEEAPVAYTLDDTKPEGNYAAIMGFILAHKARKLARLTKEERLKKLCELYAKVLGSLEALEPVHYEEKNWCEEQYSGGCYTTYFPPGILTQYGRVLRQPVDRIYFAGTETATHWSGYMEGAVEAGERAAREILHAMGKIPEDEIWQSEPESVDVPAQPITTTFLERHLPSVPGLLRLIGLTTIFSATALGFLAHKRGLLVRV", "experiment": "biochemical", "assay_type": "cell-based"}, "[6]": {"experiment": "Inhibition of Cu2+-induced amyloid beta (1 to 42 residues) (unknown origin) aggregation at 25 uM after 24 hrs by thioflavin-T based fluorescence assay relative to control", "outline": "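Aβ1-42 (25 µM) and Cu2+ (25 µM) incubated at 37 °C for 24 h with or without compound (25 µM). ThT (5 µM in 50 mM glycine-NaOH, pH 8.5) then added; fluorescence read at ex 446/em 490 nm. Inhibition = (1−IFi/IFc)×100 after background subtraction. Three independent experiments.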"}, "[7]": {"experiment": "Disaggregation of Cu2+ induced preformed fibrils of amyloid beta (1 to 42) (unknown origin) at 25 uM preincubated with Cu2+ for 24 hrs followed by compound addition and measured after 24 hrs by thioflavin-T based fluorescence assay relative to control", "outline": "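Aβ1-42 (25 µM) and Cu2+ (25 µM) preincubated at 37 °C for 24 h, then compound (25 µM) added and incubated a further 24 h at 37 °C. ThT (5 µM in 50 mM glycine-NaOH, pH 8.5) added; fluorescence at ex 446/em 490 nm, background subtracted, % vs no-compound control. Three independent experiments.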"}, "[8]": {"molecular_target": "Cholinesterase (Equus caballus) (UniProt P81908)", "sequence (P81908 whole entry)": "as the sequence (P81908 whole entry) above", "experiment": "Reversible inhibition of equine serum BuChE assessed as enzyme activity at IC50 using butyrylthiocholine iodide as substrate by Ellman's method relative to control", "parameters": "scale not given: the % may be the effect or the level left"}, "[9]": {"molecular_target": "Cholinesterase (Equus caballus) (UniProt P81908)", "experiment": "Reversible inhibition of equine serum BuChE assessed as enzyme activity at 0.1 times IC50 using butyrylthiocholine iodide as substrate measured at 120 mins by Ellman's method relative to control", "parameters": "scale not given: the % may be the effect or the level left", "outline": "(§1)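 Reversibility tested by recovery of equine serum BuChE activity after dilution of inhibitor, with activity monitored over time up to 240 min by the Ellman method (DTNB read at 412 nm). Activity expressed relative to untreated control. Three independent experiments.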"}, "[10]": {"molecular_target": "Cholinesterase (Equus caballus) (UniProt P81908)", "experiment": "Reversible inhibition of equine serum BuChE assessed as enzyme activity at 0.1 times IC50 using butyrylthiocholine iodide as substrate by Ellman's method relative to control", "parameters": "scale not given: the % may be the effect or the level left", "outline": "as §1"}, "in vitro": {"experiment": "in vitro", "conditions": "PAMPA, pH 7.4"}, "[11]": {"experiment": "Metal chelating activity of the compound assessed as formation of Al3+-compound complex at 37.5 uM after 30 mins by UV-vis absorption spectra analysis", "outline": "(§2)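 Metal binding examined by plate-reader absorbance scan using CuCl2, ZnCl2, AlCl3, FeSO4, CuCl and Fe(NO3)3 as metal sources.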"}, "[12]": {"experiment": "Metal chelating activity of the compound assessed as formation of Zn2+-compound complex at 37.5 uM after 30 mins by UV-vis absorption spectra analysis", "outline": "as §2"}, "PC-12 [13]": {"tested_on": "PC-12", "experiment": "Neuroprotective activity against H2O2-induced cell death in rat PC12 cells assessed as cell viability at 10 uM pretreated for 2 hrs followed by H2O2 addition measured after 30 mins by MTT assay (reference value: 49.6%)", "assay_type": "functional", "conditions": "read-out: Activity"}, "PC-12 [14]": {"tested_on": "PC-12", "experiment": "Neuroprotective activity against H2O2-induced cell death in rat PC12 cells assessed as cell viability at 1 uM pretreated for 2 hrs followed by H2O2 addition measured after 30 mins by MTT assay (reference value: 49.6%)", "assay_type": "functional", "conditions": "read-out: Activity"}, "[15]": {"experiment": "Metal chelating activity of the compound assessed as formation of Fe2+-compound complex at 37.5 uM after 30 mins by UV-vis absorption spectra analysis", "outline": "as §2"}, "[16]": {"experiment": "Metal chelating activity of the compound assessed as formation of Cu2+-compound complex at 37.5 uM after 30 mins by UV-vis absorption spectra analysis", "outline": "as §2"}}, "note": "Calls of active or inactive are those of the source. The rule behind the calls is not given here."}
{"compound": "CN(C)C(=O)Oc1cccc(/C=C/C(=O)c2ccccc2O)c1", "values": [{"measurement": "inhibition", "setting": "[1]", "value": 60.2, "unit": "%"}, {"measurement": "IC50", "setting": "Cholinesterase", "value": 2.51, "unit": "µM"}, {"measurement": "inhibition at 12.5 µM", "setting": "[2]", "value": 19.9, "unit": "%"}, {"measurement": "Activity", "setting": "[3]", "value": 1.1, "unit": "µMequiv/µM"}, {"measurement": "inhibition at 0.25 h, 25 µM", "setting": "[4]", "value": 28.8, "unit": "%"}, {"measurement": "IC50", "setting": "[5]", "value": 0.8, "unit": "µM"}]}
{"compound": "CN(C)C(=O)Oc1cccc(/C=C/C(=O)c2ccccc2OC(=O)N(C)C)c1", "values": [{"measurement": "IC50", "setting": "Cholinesterase", "value": 4.5, "unit": "µM"}, {"measurement": "inhibition at 12.5 µM", "setting": "[2]", "value": 18.9, "unit": "%"}, {"measurement": "Activity", "setting": "[3]", "value": 0.32, "unit": "µMequiv/µM"}, {"measurement": "inhibition at 0.25 h, 25 µM", "setting": "[4]", "value": 11.7, "unit": "%"}, {"measurement": "IC50", "setting": "[5]", "value": 2.9, "unit": "µM"}]}
{"compound": "O=C(/C=C/c1cccc(OC(=O)N2CCOCC2)c1)c1ccccc1OC(=O)N1CCOCC1", "values": [{"measurement": "inhibition", "setting": "[1]", "value": 49.2, "unit": "%"}, {"measurement": "IC50", "setting": "Cholinesterase", "value": 2, "unit": "µM"}, {"measurement": "inhibition at 12.5 µM", "setting": "[2]", "value": 20.9, "unit": "%"}, {"measurement": "Activity", "setting": "[3]", "value": 0.32, "unit": "µMequiv/µM"}, {"measurement": "inhibition at 0.25 h, 25 µM", "setting": "[4]", "value": 20.8, "unit": "%"}, {"measurement": "IC50", "setting": "[5]", "value": 5.2, "unit": "µM"}]}
{"compound": "COc1cc(/C=C/C(=O)CC(=O)/C=C/c2ccc(O)c(OC)c2)ccc1O", "values": [{"measurement": "inhibition", "setting": "[6]", "value": 73.4, "unit": "%"}, {"measurement": "Activity", "setting": "[7]", "value": 58.2, "unit": "%"}]}
{"compound": "COc1cc2c(cc1OC)C(=O)C(CC1CCN(Cc3ccccc3)CC1)C2", "note": "(configuration not stated)", "values": [{"measurement": "Activity", "setting": "[8]", "value": 54.1, "unit": "%"}, {"measurement": "Activity", "setting": "[9]", "value": 104, "unit": "%"}]}
{"compound": "O=C(/C=C/c1cccc(OC(=O)N2CCOCC2)c1)c1ccccc1O", "values": [{"measurement": "IC50", "setting": "Cholinesterase", "value": 5.1, "unit": "µM"}, {"measurement": "inhibition at 12.5 µM", "setting": "[2]", "value": 17.4, "unit": "%"}, {"measurement": "Activity", "setting": "[3]", "value": 1.2, "unit": "µMequiv/µM"}, {"measurement": "inhibition at 0.25 h, 25 µM", "setting": "[4]", "value": 24.3, "unit": "%"}, {"measurement": "IC50", "setting": "[5]", "value": 3.1, "unit": "µM"}]}
{"compound": "CCN(C)C(=O)Oc1cccc(/C=C/C(=O)c2ccccc2OC(=O)N(C)CC)c1", "values": [{"measurement": "Activity", "setting": "[8]", "value": 49.7, "unit": "%"}, {"measurement": "inhibition", "setting": "[1]", "value": 53.1, "unit": "%"}, {"measurement": "Activity", "setting": "[10]", "value": 50.7, "unit": "%"}, {"measurement": "IC50", "setting": "Cholinesterase", "value": 1.2, "unit": "µM"}, {"measurement": "inhibition at 12.5 µM", "setting": "[2]", "value": 28.4, "unit": "%"}, {"measurement": "Papp at 100 ug/ml", "setting": "in vitro", "value": 23.1, "unit": "×10⁻⁶ cm/s"}, {"measurement": "Activity", "setting": "[11]", "value": "inactive"}, {"measurement": "Activity", "setting": "[3]", "value": 0.35, "unit": "µMequiv/µM"}, {"measurement": "Activity", "setting": "[9]", "value": 70.9, "unit": "%"}, {"measurement": "Activity", "setting": "[12]", "value": "inactive"}, {"measurement": "viability at 10 µM", "setting": "PC-12 [13]", "value": 63.2, "unit": "%"}, {"measurement": "inhibition at 0.25 h, 25 µM", "setting": "[4]", "value": 35.4, "unit": "%"}, {"measurement": "viability at 1 µM", "setting": "PC-12 [14]", "value": 53.7, "unit": "%"}, {"measurement": "Activity", "setting": "[15]", "value": "inactive"}, {"measurement": "IC50", "setting": "[5]", "value": 3.7, "unit": "µM"}, {"measurement": "Activity", "setting": "[16]", "value": "inactive"}]}
{"compound": "O=C(/C=C/c1cccc(OC(=O)N(c2ccccc2)c2ccccc2)c1)c1ccccc1O", "values": [{"measurement": "IC50", "setting": "Cholinesterase", "value": 56.2, "unit": "µM"}, {"measurement": "inhibition at 12.5 µM", "setting": "[2]", "value": 18.2, "unit": "%"}, {"measurement": "Activity", "setting": "[3]", "value": 1.1, "unit": "µMequiv/µM"}, {"measurement": "inhibition at 0.25 h, 25 µM", "setting": "[4]", "value": 18.9, "unit": "%"}, {"measurement": "IC50", "setting": "[5]", "value": 4.9, "unit": "µM"}]}
